The values below come from article PMC4780051 (Biochemistry, 2010).

In test [1] the target is T1, ct-AChBP (Capitella teleta acetylcholine-binding protein) (Capitella teleta, UniProt I6L8L2).
T1 sequence (I6L8L2 1-224): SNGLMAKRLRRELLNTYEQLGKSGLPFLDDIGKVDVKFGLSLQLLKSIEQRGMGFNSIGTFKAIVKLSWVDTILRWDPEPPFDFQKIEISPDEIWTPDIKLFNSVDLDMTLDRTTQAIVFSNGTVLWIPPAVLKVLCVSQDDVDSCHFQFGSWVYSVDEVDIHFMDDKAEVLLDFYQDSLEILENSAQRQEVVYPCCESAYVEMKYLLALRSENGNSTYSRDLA
The experiment in a line: 1H NMR direct titration.

The target in test [2] is T1, ct-AChBP (Capitella teleta acetylcholine-binding protein). The experiment in a line: STD NMR displacement titration with acetylcholine as reporter ligand.
Test [3] has the same target. As to the kind of experiment: STD NMR displacement titration with choline as reporter ligand. The gist of the method: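 C-terminally V5/His-tagged ct-AChBP, stably expressed in HEK293-f cells, purified from medium by cobalt affinity then Superdex 200. 5 μM protein with 100 μM choline in 25 mM phosphate pH 7.0, 100% D2O, titrated with test compound; 16K scans; choline CH2 STD peaks tracked. KD fitted by competition equation using choline KD from shift/line-width titration; standard errors from asymptotic covariance matrix.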

The target in test [4] is Capitella teleta acetylcholine-binding protein (Capitella teleta). As to the kind of experiment: NMR titration.

Turning to `C[N+](C)(C)CCO` [Ch, choline], the affinity in test [1], expressed as Kd, was 163 ± 37 µM.
For the compound `CN1CCC[C@H]1c1cccnc1` [Nic, nicotine], the dissociation constant Kd in test [2] turned out to be 0.209 ± 0.051 µM.
The compound `CC(=O)OCC[N+](C)(C)C` [ACh, acetylcholine] yielded a Kd in test [3] of 28.7 ± 1.7 µM.
Turning to “α-bungarotoxin (from UniProt P60615 22-95) (natural protein)”, the Kd in test [4] is 0.11 µM.
